Source: paper PMC7113734 (Antiviral Research, 2016)
≈ marks a conversion by molar mass, not a printed value. Like-named read-outs stand apart in the source and are kept apart here.

Key:
[1] = tested on: drug-resistant HIV-1 strains; assay: Antiviral activity against drug-resistant HIV-1 strains in MT-4; type: cell-based; conditions: for EC50: MT-4
[2] = tested on: HIV attachment to HeLa-CD4-LTR-β-gal cells; assay: Attachment inhibition assay; type: cell-based, HIV-1; conditions: Human immunodeficiency virus 1, read-out: Attachment inhibition EC50 ± SD
[3] = tested on: drug resistant clinical HIV isolates; assay: Antiviral activity against drug-resistant HIV-1 in PBMCs; type: cell-based; conditions: Human immunodeficiency virus 1, PBMC
HIVIIIB = assay: Cell-to-cell virus transmission assay in CEM-SS cells; type: cell-based, HIV-1
HIV strain 92US727 = assay: Cell-to-cell virus transmission assay in fresh human PBMCs; type: cell-based, HIV-1
Summary of the method: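 HIV-infected fresh human PBMCs treated 3 days with six concentrations of test compound. Passaged every 3 days for three passages at fixed compound concentration; 80% of culture volume replaced with fresh compound-containing medium and uninfected cells. Cell-free supernatants collected on sub-culture days for RT activity and extracellular p24 antigen. TCID50 per passage by endpoint dilution.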

[4] = tested on: HL2/3 cells expressing HIV-1 gp120 and gp41 fusing with HeLa-CD4-LTR-β-gal cells; assay: Fusion inhibition assay; type: cell-based; conditions: read-out: Fusion inhibition EC50 ± SD
Summary of the method: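 HeLa-CD4-LTR-β-Gal cells incubated with test compound for 1 h at 37°C/5% CO2, then co-cultured 48 h with HL2/3 cells. Cells lysed and β-galactosidase expression measured by chemiluminescent Gal-Screen.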

`Cc1cn([C@H]2C[C@H](N=[N+]=[N-])[C@@H](CO)O2)c(=O)[nH]c1=O` [AZT, reference compound] was tested, and the EC50 ([1]; Human immunodeficiency virus 1, read-out: Mean EC50 ± SD, positive control, AZT- and NNRTI-resistant, RT 4xAZT/L100I) was 4 nM, the EC50 ([1]; Human immunodeficiency virus 1, read-out: Mean EC50 ± SD, positive control, AZT- and NNRTI-resistant, RT 4xAZT/Y181C) was 7 nM and the EC50 ([1]; Human immunodeficiency virus 1, read-out: Mean EC50 ± SD, positive control, Atazanavir-resistant, PR I50L) was 1.5 nM. For the same molecule, the EC50 ([1]; Human immunodeficiency virus 1, read-out: Mean EC50 ± SD, positive control, Didanosine-resistant, RT L74V) was 2 nM, the EC50 ([1]; Human immunodeficiency virus 1, read-out: Mean EC50 ± SD, positive control, Enfuviritide-resistant, Env V38A/N126K) was 1.5 nM and the EC50 ([1]; Human immunodeficiency virus 1, read-out: Mean EC50 ± SD, positive control, Indinavir-, Ritonavir-resistant, PR I84V) was 2.5 nM. For the same molecule, the EC50 ([1]; Human immunodeficiency virus 1, read-out: Mean EC50 ± SD, positive control, Indinavir-, Ritonavir-resistant, PR V82A) was 3.5 nM, the EC50 ([1]; Human immunodeficiency virus 1, read-out: Mean EC50 ± SD, positive control, Indinavir-, Ritonavir-resistant, PR V82F/I84V) was 2 nM and the EC50 ([1]; Human immunodeficiency virus 1, read-out: Mean EC50 ± SD, positive control, Lamivudine-resistant, RT M184V) was 0.55 nM. The EC50 ([1]; Human immunodeficiency virus 1, read-out: Mean EC50 ± SD, positive control, NNRTI-resistant, RT K103N/Y181C) was 2 nM, the EC50 ([1]; Human immunodeficiency virus 1, read-out: Mean EC50 ± SD, positive control, NNRTI-resistant, RT K103N) was 0.9 nM and the EC50 ([1]; Human immunodeficiency virus 1, read-out: Mean EC50 ± SD, positive control, NNRTI-resistant, RT L100I) was 0.65 nM. For the same molecule, the EC50 ([1]; Human immunodeficiency virus 1, read-out: Mean EC50 ± SD, positive control, NNRTI-resistant, RT V106A) was 2 nM, the EC50 ([1]; Human immunodeficiency virus 1, read-out: Mean EC50 ± SD, positive control, NNRTI-resistant, RT V108I) was 1.5 nM and the EC50 ([1]; Human immunodeficiency virus 1, read-out: Mean EC50 ± SD, positive control, NNRTI-resistant, RT V179D) was 1 nM. For the same molecule, the EC50 ([1]; Human immunodeficiency virus 1, read-out: Mean EC50 ± SD, positive control, NNRTI-resistant, RT Y181C) was 1 nM, the EC50 ([1]; Human immunodeficiency virus 1, read-out: Mean EC50 ± SD, positive control, NNRTI-resistant, RT Y188C) was 1.5 nM and the EC50 ([1]; Human immunodeficiency virus 1, read-out: Mean EC50 ± SD, positive control, Raltegravir-resistant, IN Q148H/G140S) was 2 nM. The EC50 ([1]; Human immunodeficiency virus 1, read-out: Mean EC50 ± SD, positive control, Saquinavir-resistant, PR G48V/L90M) was 3.5 nM.
`COc1cc(-c2ccc(/N=N/c3ccc4c(S(=O)(=O)O)cc(S(=O)(=O)O)c(N)c4c3O)c(OC)c2)ccc1/N=N/c1ccc2c(S(=O)(=O)O)cc(S(=O)(=O)O)c(N)c2c1O` [Chicago sky blue, reference compound] was tested, and the EC50 [2] was 0.64 mg/L (≈ 0.707 µM).
`Cc1ccnc2c1NC(=O)c1cccnc1N2C1CC1` [NVP, reference compound] was tested, and the EC50 ([1]; Human immunodeficiency virus 1, read-out: Mean EC50 ± SD, positive control, AZT-resistant, RT 4xAZT (D67N/K70R/T215Y/K219Q)) was 35 nM.
In the case of `CC(C)c1nc(CN(C)C(=O)N[C@H](C(=O)N[C@@H](Cc2ccccc2)C[C@H](O)[C@H](Cc2ccccc2)NC(=O)OCc2cncs2)C(C)C)cs1` [RTV, reference compound], the “Mean EC50 ± SD, positive control” value ([1]; {}) is reported as “RTV 0.06 ± 0.02 nM”.
`Cc1nnc(C(=O)NC(C)(C)c2nc(C(=O)NCc3ccc(F)cc3)c(O)c(=O)n2C)o1` [Raltegravir, reference compound] showed an EC50 ([3]; read-out: PBMC/HIV-1 EC50 ± SD, Multi-drug resistant AD. MDR) of 2980 ± 540 nM, an EC50 ([3]; read-out: PBMC/HIV-1 EC50 ± SD, Multi-drug resistant MDR769) of 2370 ± 1510 nM and an EC50 ([3]; read-out: PBMC/HIV-1 EC50 ± SD, NNRTI-resistant A17R) of 1990 ± 40 nM. The EC50 ([3]; read-out: PBMC/HIV-1 EC50 ± SD, NNRTI-resistant N119) was 3540 ± 890 nM, the EC50 ([3]; read-out: PBMC/HIV-1 EC50 ± SD, PI-resistant 144-44) was 3870 ± 3250 nM and the EC50 ([3]; read-out: PBMC/HIV-1 EC50 ± SD, PI-resistant 1002-60) was 2970 ± 230 nM. It also gave an EC50 ([3]; read-out: PBMC/HIV-1 EC50 ± SD, PI-resistant 1022-48) of 1320 ± 170 nM, an EC50 ([3]; read-out: PBMC/HIV-1 EC50 ± SD, PI-resistant 1026-60) of 1770 ± 850 nM and an EC50 ([3]; read-out: PBMC/HIV-1 EC50 ± SD, PI-resistant 1064-52) of 860 ± 490 nM. It also gave an EC50 ([3]; read-out: PBMC/HIV-1 EC50 ± SD, Wild Type 92US727) of 10500 ± 12700 nM.
With `CC(C)(C)NC(=O)[C@@H]1C[C@@H]2CCCC[C@@H]2CN1C[C@@H](O)[C@H](Cc1ccccc1)NC(=O)[C@H](CC(N)=O)NC(=O)c1ccc2ccccc2n1` [Saquinavir, reference compound] the RT (HIVIIIB; Passage 1, 20 nM) was 25 cpm, the TCID50/mL (HIVIIIB; Passage 1, 20 nM) was 0 TCID50/mL and the p24 (HIVIIIB; Passage 1, 20 nM) was 794 pg/mL. For the same molecule, the RT (HIVIIIB; Passage 2, 20 nM) was 107 cpm, the TCID50/mL (HIVIIIB; Passage 2, 20 nM) was 0 TCID50/mL and the p24 (HIVIIIB; Passage 2, 20 nM) was 1589 pg/mL. It also gave an RT (HIVIIIB; Passage 3, 20 nM) of 68 cpm, a TCID50/mL (HIVIIIB; Passage 3, 20 nM) of 0 TCID50/mL and a p24 (HIVIIIB; Passage 3, 20 nM) of 1085 pg/mL. For the same molecule, the RT (HIV strain 92US727; Passage 1, 12.5 nM) was 281 cpm, the TCID50/mL (HIV strain 92US727; Passage 1, 12.5 nM) was 3.08 × 10^3 TCID50/mL and the p24 (HIV strain 92US727; Passage 1, 12.5 nM) was 971 pg/mL. The RT (HIV strain 92US727; Passage 2, 12.5 nM) was 1394 cpm, the TCID50/mL (HIV strain 92US727; Passage 2, 12.5 nM) was 8.30 × 10^3 TCID50/mL and the p24 (HIV strain 92US727; Passage 2, 12.5 nM) was 3505 pg/mL. For the same molecule, the RT (HIV strain 92US727; Passage 3, 12.5 nM) was 7015 cpm, the TCID50/mL (HIV strain 92US727; Passage 3, 12.5 nM) was 1.09 × 10^5 TCID50/mL and the p24 (HIV strain 92US727; Passage 3, 12.5 nM) was 61,275 pg/mL.
enfuvirtide [reference compound] showed an EC50 [4] of 80 nM.
